The text below walks through data of ChEMBL document CHEMBL1141183, “Development of potent mu-opioid receptor ligands using unique tyrosine analogues of endomorphin-2” (J Med Chem, 2005).

Structures are written as SMILES. Activity calls are given as the source filed them. The rule behind the calls is not given here.

A word on the IC50: it is the midpoint of a concentration-inhibition curve. A high value points to lower potency. One may read the Ki as a dissociation constant, usually derived from enzyme kinetics or from competition with a known ligand.

Chain of Mu-type opioid receptor (Rattus norvegicus, UniProt P33535) (P33535 whole entry): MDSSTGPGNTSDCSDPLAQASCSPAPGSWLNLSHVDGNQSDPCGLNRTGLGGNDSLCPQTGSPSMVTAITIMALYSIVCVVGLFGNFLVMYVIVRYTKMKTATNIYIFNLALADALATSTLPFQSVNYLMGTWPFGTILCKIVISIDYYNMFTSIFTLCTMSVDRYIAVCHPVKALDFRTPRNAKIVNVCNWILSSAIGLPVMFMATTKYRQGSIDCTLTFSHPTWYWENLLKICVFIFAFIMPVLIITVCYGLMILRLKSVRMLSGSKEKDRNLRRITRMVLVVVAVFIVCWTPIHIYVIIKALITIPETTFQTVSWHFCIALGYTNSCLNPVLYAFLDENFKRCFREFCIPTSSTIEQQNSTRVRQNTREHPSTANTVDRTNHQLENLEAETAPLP
Chain of Delta-type opioid receptor (Rattus norvegicus, UniProt P33533) (P33533 whole entry): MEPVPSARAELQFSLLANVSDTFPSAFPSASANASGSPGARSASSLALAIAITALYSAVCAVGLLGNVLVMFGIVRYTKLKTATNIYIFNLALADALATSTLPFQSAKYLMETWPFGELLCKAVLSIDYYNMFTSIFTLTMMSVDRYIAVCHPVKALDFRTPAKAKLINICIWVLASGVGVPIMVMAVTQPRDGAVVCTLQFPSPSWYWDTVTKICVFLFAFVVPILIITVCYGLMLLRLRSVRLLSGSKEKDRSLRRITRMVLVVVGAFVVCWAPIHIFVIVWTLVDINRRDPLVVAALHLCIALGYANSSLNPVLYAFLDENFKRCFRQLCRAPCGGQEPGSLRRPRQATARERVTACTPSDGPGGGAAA

The target of the first assay is Opioid receptors; mu & delta (Rattus norvegicus) (UniProt P33533+P33535). As to the kind of experiment: Relative binding to delta and mu Opioid receptors (ratio of Ki). It counts as protein assay.
Chain of Opioid receptors; mu & delta (Rattus norvegicus) (P33533 whole entry, looked up): as the sequence (P33533 whole entry) above
Chain of Opioid receptors; mu & delta (Rattus norvegicus) (P33535 whole entry, looked up): as the sequence (P33535 whole entry) above
In the case of `Cc1cc(O)cc(C(C)C)c1C[C@H](N)C(=O)N1CCC[C@H]1C(=O)N[C@@H](Cc1ccccc1)C(=O)N[C@@H](Cc1ccccc1)C(N)=O`, the Ratio stood at 1270.
On the same count and under the same terms, to `CCc1cc(O)cc(CC)c1C[C@H](N)C(=O)N1CCC[C@H]1C(=O)N[C@@H](Cc1ccccc1)C(=O)N[C@@H](Cc1ccccc1)C(N)=O` belongs 830; to `CCc1cc(O)cc(C)c1C[C@H](N)C(=O)N1CCC[C@H]1C(=O)N[C@@H](Cc1ccccc1)C(=O)N[C@@H](Cc1ccccc1)C(N)=O`, 884.
Still for that read-out and setting: to `Cc1cc(O)c(C)c(C)c1C[C@H](N)C(=O)N1CCC[C@H]1C(=O)N[C@@H](Cc1ccccc1)C(=O)N[C@@H](Cc1ccccc1)C(N)=O` belongs 5350.
`CC(C)c1cc(O)cc(C(C)C)c1C[C@H](N)C(=O)N1CCC[C@H]1C(=O)N[C@@H](Cc1ccccc1)C(=O)N[C@@H](Cc1ccccc1)C(N)=O`: the Ratio amounted to 46.
As to `Cc1cc(O)ccc1C[C@H](N)C(=O)N1CCC[C@H]1C(=O)N[C@@H](Cc1ccccc1)C(=O)N[C@@H](Cc1ccccc1)C(N)=O`, the Ratio came out at 4000.

In the next assay the target is Delta-type opioid receptor (Mus musculus, UniProt P32300). As to the kind of experiment: In vitro inhibition of opioid receptor delta using mouse vas deferens. It counts as tissue-based.
Chain of Delta-type opioid receptor (Mus musculus, UniProt P32300) (P32300 whole entry): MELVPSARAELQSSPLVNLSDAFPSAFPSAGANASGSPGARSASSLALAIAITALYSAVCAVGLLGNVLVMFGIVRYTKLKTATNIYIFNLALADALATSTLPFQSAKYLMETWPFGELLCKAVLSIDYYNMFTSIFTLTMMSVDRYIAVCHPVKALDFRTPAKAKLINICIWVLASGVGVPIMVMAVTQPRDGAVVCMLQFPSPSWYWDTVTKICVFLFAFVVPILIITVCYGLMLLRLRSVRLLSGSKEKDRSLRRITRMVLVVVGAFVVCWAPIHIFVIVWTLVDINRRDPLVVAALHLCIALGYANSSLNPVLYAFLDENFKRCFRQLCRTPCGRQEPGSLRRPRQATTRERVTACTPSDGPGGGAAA
Take `Cc1cc(O)cc(C(C)C)c1C[C@H](N)C(=O)N1CCC[C@H]1C(=O)N[C@@H](Cc1ccccc1)C(=O)N[C@@H](Cc1ccccc1)C(N)=O`: the IC50 stood at 601 nM.
Still for that read-out and setting: to `CCc1cc(O)cc(CC)c1C[C@H](N)C(=O)N1CCC[C@H]1C(=O)N[C@@H](Cc1ccccc1)C(=O)N[C@@H](Cc1ccccc1)C(N)=O` belongs 47.1 nM.
Same read-out and setting: to `CCc1cc(O)cc(C)c1C[C@H](N)C(=O)N1CCC[C@H]1C(=O)N[C@@H](Cc1ccccc1)C(=O)N[C@@H](Cc1ccccc1)C(N)=O` belongs 1.08 nM; to `Cc1cc(O)c(C)c(C)c1C[C@H](N)C(=O)N1CCC[C@H]1C(=O)N[C@@H](Cc1ccccc1)C(=O)N[C@@H](Cc1ccccc1)C(N)=O`, 46.4 nM.
`CC(C)c1cc(O)cc(C(C)C)c1C[C@H](N)C(=O)N1CCC[C@H]1C(=O)N[C@@H](Cc1ccccc1)C(=O)N[C@@H](Cc1ccccc1)C(N)=O` displayed an IC50 of more than 10000 nM.
On the same count and under the same terms, to `Cc1cc(O)ccc1C[C@H](N)C(=O)N1CCC[C@H]1C(=O)N[C@@H](Cc1ccccc1)C(=O)N[C@@H](Cc1ccccc1)C(N)=O` belongs 28.7 nM.

In a further assay the target is Mu-type opioid receptor (Cavia porcellus, UniProt P97266). As to the kind of experiment: In vitro inhibition of opioid receptor mu using isolated guinea pig ileum. It counts as tissue-based. The essentials: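 Myenteric plexus longitudinal muscle strips (2-3 cm) from small intestine of male Hartley guinea pigs, in organ bath with physiological salt buffer, pH 7.5, for μ-receptor agonism.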
Chain of Mu-type opioid receptor (Cavia porcellus, UniProt P97266) (P97266 whole entry): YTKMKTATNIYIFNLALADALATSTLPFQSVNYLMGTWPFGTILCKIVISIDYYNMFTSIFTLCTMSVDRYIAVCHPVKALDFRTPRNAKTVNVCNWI
The compound `Cc1cc(O)cc(C(C)C)c1C[C@H](N)C(=O)N1CCC[C@H]1C(=O)N[C@@H](Cc1ccccc1)C(=O)N[C@@H](Cc1ccccc1)C(N)=O` showed an IC50 of 10.6 nM.
The compound `CCc1cc(O)cc(CC)c1C[C@H](N)C(=O)N1CCC[C@H]1C(=O)N[C@@H](Cc1ccccc1)C(=O)N[C@@H](Cc1ccccc1)C(N)=O` returned an IC50 of 0.903 nM.
Regarding `CCc1cc(O)cc(C)c1C[C@H](N)C(=O)N1CCC[C@H]1C(=O)N[C@@H](Cc1ccccc1)C(=O)N[C@@H](Cc1ccccc1)C(N)=O`, half-maximal inhibition (IC50) was put at 0.623 nM.
Turning to `Cc1cc(O)c(C)c(C)c1C[C@H](N)C(=O)N1CCC[C@H]1C(=O)N[C@@H](Cc1ccccc1)C(=O)N[C@@H](Cc1ccccc1)C(N)=O`, 2.31 nM corresponded to half-maximal inhibition (IC50).
Still for that read-out and setting: to `CC(C)c1cc(O)cc(C(C)C)c1C[C@H](N)C(=O)N1CCC[C@H]1C(=O)N[C@@H](Cc1ccccc1)C(=O)N[C@@H](Cc1ccccc1)C(N)=O` belongs 299 nM; to `Cc1cc(O)ccc1C[C@H](N)C(=O)N1CCC[C@H]1C(=O)N[C@@H](Cc1ccccc1)C(=O)N[C@@H](Cc1ccccc1)C(N)=O`, 0.924 nM.

A further assay concerns the target Mu-type opioid receptor (Rattus norvegicus, UniProt P33535). Put plainly: Inhibition of [3H]DAMGO binding to mu-Opioid receptor. The essentials: (§1)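 Synaptosomal membranes preincubated to remove endogenous opioids, washed, stored at -80 °C with protease inhibitor. μ sites labelled with [3H]DAMGO, δ with [3H]DPDPE; nonspecific binding set by 2 µM unlabelled peptide. Filtration on polyethylenimine-soaked GF/C filters, scintillation counting. Five to seven peptide doses in duplicate, several preparations. Ki by Cheng-Prusoff.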
Compound `Cc1cc(O)cc(C(C)C)c1C[C@H](N)C(=O)N1CCC[C@H]1C(=O)N[C@@H](Cc1ccccc1)C(=O)N[C@@H](Cc1ccccc1)C(N)=O` yielded a Ki of 0.15 nM.
On the same count and under the same terms, to `CCc1cc(O)cc(CC)c1C[C@H](N)C(=O)N1CCC[C@H]1C(=O)N[C@@H](Cc1ccccc1)C(=O)N[C@@H](Cc1ccccc1)C(N)=O` belongs 0.084 nM; to `CCc1cc(O)cc(C)c1C[C@H](N)C(=O)N1CCC[C@H]1C(=O)N[C@@H](Cc1ccccc1)C(=O)N[C@@H](Cc1ccccc1)C(N)=O`, 0.063 nM.
For the compound `Cc1cc(O)c(C)c(C)c1C[C@H](N)C(=O)N1CCC[C@H]1C(=O)N[C@@H](Cc1ccccc1)C(=O)N[C@@H](Cc1ccccc1)C(N)=O`, the Ki was found to be 0.111 nM.
Still for that read-out and setting: to `CC(C)c1cc(O)cc(C(C)C)c1C[C@H](N)C(=O)N1CCC[C@H]1C(=O)N[C@@H](Cc1ccccc1)C(=O)N[C@@H](Cc1ccccc1)C(N)=O` belongs 2.29 nM; to `Cc1cc(O)ccc1C[C@H](N)C(=O)N1CCC[C@H]1C(=O)N[C@@H](Cc1ccccc1)C(=O)N[C@@H](Cc1ccccc1)C(N)=O`, 0.132 nM.

The species named for another assay is Mus musculus. Put plainly: Inhibition of electrically evoked contraction in mice by tail flick method; nd=None detected. It counts as functional, organism-based.
In the case of `CC(C)c1cc(O)cc(C(C)C)c1C[C@H](N)C(=O)N1CCC[C@H]1C(=O)N[C@@H](Cc1ccccc1)C(=O)N[C@@H](Cc1ccccc1)C(N)=O`, the inhibition result was “inactive”.

Another assay concerns the target Delta-type opioid receptor (Rattus norvegicus, UniProt P33533). As to the kind of experiment: Inhibition of [3H]DPDPE binding to delta-Opioid receptor. The gist of the method: as §1
`Cc1cc(O)cc(C(C)C)c1C[C@H](N)C(=O)N1CCC[C@H]1C(=O)N[C@@H](Cc1ccccc1)C(=O)N[C@@H](Cc1ccccc1)C(N)=O` registered a Ki of 190 nM.
In turn, `CCc1cc(O)cc(CC)c1C[C@H](N)C(=O)N1CCC[C@H]1C(=O)N[C@@H](Cc1ccccc1)C(=O)N[C@@H](Cc1ccccc1)C(N)=O` yielded a Ki of 69.7 nM.
Consider `CCc1cc(O)cc(C)c1C[C@H](N)C(=O)N1CCC[C@H]1C(=O)N[C@@H](Cc1ccccc1)C(=O)N[C@@H](Cc1ccccc1)C(N)=O`, for which the Ki came out at 55.7 nM.
For `Cc1cc(O)c(C)c(C)c1C[C@H](N)C(=O)N1CCC[C@H]1C(=O)N[C@@H](Cc1ccccc1)C(=O)N[C@@H](Cc1ccccc1)C(N)=O`, the Ki came to 593 nM.
Still for that read-out and setting: to `CC(C)c1cc(O)cc(C(C)C)c1C[C@H](N)C(=O)N1CCC[C@H]1C(=O)N[C@@H](Cc1ccccc1)C(=O)N[C@@H](Cc1ccccc1)C(N)=O` belongs 105 nM.
`Cc1cc(O)ccc1C[C@H](N)C(=O)N1CCC[C@H]1C(=O)N[C@@H](Cc1ccccc1)C(=O)N[C@@H](Cc1ccccc1)C(N)=O` showed a Ki of 529 nM.
